# Results of several laboratories.
# Compare with care: the assays were run in different laboratories.
# Pah: Phenylalanine-4-hydroxylase (Pah, Rattus norvegicus, UniProt P04176)
# VHL: von Hippel-Lindau disease tumor suppressor (VHL, Homo sapiens, UniProt P40337)
Structure (SMILES),target,effect on,technique,pH,setting,Kd [µM]
CC(=O)N[C@H]1[C@H]([C@H](O)[C@H](O)CO)O[C@@](O[C@H]2[C@@H](O)[C@@H](CO)O[C@@H](O[C@H]3[C@H](O)[C@@H](NC(C)=O)C(O)O[C@@H]3CO)[C@@H]2O)(C(=O)O)C[C@@H]1O (some centres unmarked),"SIGLEC5 (Homo sapiens, UniProt O15389, C36A)",binding,NMR,,,7000
NC(=O)c1ccc[n+]([C@@H]2O[C@H](COP(=O)(O)OP(=O)(O)OC[C@H]3O[C@@H](n4cnc5c(N)ncnc54)[C@H](O)[C@@H]3O)[C@@H](O)[C@H]2O)c1,"mdh (Escherichia coli, UniProt P61889)",binding,ITC,,,467
c1cncc(-c2cccc(Nc3nccc(NC4CCCCC4)n3)c2)c1,"Ribosomal protein S6 kinase alpha-1, N-terminal kinase domain (RPS6KA1, Homo sapiens, UniProt Q15418)",binding,competition with immobilised ligand,,,4.4
CSCC[C@H](N)C(=O)O,Pah,binding,fluorescence,pH 7.5,,24000
Cc1cnc(-c2ccc(-c3ccc(NC(=O)Nc4c(F)cc(F)cc4F)cc3F)c3c2C(=O)NC3)[nH]1,"Serine/threonine-protein kinase 3 (STK3, Homo sapiens, UniProt Q13188)",binding,competition with immobilised ligand,,,0.0039
Cc1cc2nc3c(=O)[nH]c(=O)nc-3n(C[C@H](O)[C@H](O)[C@H](O)COP(=O)(O)OP(=O)(O)OC[C@H]3O[C@@H](n4cnc5c(N)ncnc54)[C@H](O)[C@@H]3O)c2cc1C,"Annexin A11 (Homo sapiens, UniProt P50995)",binding,,,lysate,0.055
CCCN1CCN(c2ccc(-c3cncc(Cl)c3N3CCC4(CCNC4=O)CC3)cc2)CC1,"Serine/threonine-protein kinase MRCK beta (CDC42BPB, Homo sapiens, UniProt Q9Y5S2)",cell-free assay,,,lysate,4.03
Nc1ncnc2c1ncn2[C@@H]1O[C@H](COP(=O)(O)O)[C@@H](OP(=O)(O)O)[C@H]1O,"Sulfotransferase 2A1 (SULT2A1, Homo sapiens, UniProt Q06520)",binding,fluorescence,,,0.55
N[C@H](Cc1ccccc1)C(=O)O,Pah,binding,fluorescence,pH 7.5,,8400
NC(=O)[C@H](NNC(=O)c1c[nH]c2ccccc12)c1ccccc1,"GTPase KRas (KRAS, Homo sapiens, UniProt P01116, G12D)",binding,MST,,,3.5
Cc1ncsc1-c1ccc(CNC(=O)[C@@H]2C[C@H](O)CN2C(=O)[C@@H](NC(=O)C2(F)CC2)C(C)(C)C)c(OCCc2ccc(CN3CCN(c4cc(-c5ccccc5O)nnc4N)CC3)cc2)c1,VHL,binding,SPR,,,> 10
Cc1cc(Nc2cc3ncccc3c(N[C@@H]3C[C@H]4CC[C@@H](C3)N4CCC#N)n2)n[nH]1,"Cyclin-dependent kinase 4, with cyclin D3 (CDK4, Homo sapiens, UniProt P11802)",binding,competition with immobilised ligand,,,0.028
CC(C)C[C@H](N)C(=O)O,Pah,binding,fluorescence,pH 7.5,,93000
Cc1ncsc1-c1ccc(CNC(=O)[C@@H]2C[C@@H](O)CN2C(=O)[C@@H](NC(=O)C2(F)CC2)C(C)(C)C)c(OCCOc2ccc(CN3CCN(c4cc(-c5ccccc5O)nnc4N)CC3)cc2)c1,VHL,binding,SPR,,,0.25
